From ChEMBL document CHEMBL3875170, “2-Methyl-4/5-nitroimidazole derivatives potentiated against sexually transmitted Trichomonas: Design, synthesis, biology and 3D-QSAR study” (Eur J Med Chem, 2016)
≈ marks a conversion by molar mass, not a printed value.

Columns and labels:
[1] = Selectivity index, ratio of IC50 for human HeLa cells to MIC for metronidazole resistant Trichomonas vaginalis ATCC 50143; type: toxicity, cell-based; conditions: read-out: Selectivity Index
Outline: (§1)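 SI is HeLa IC50 divided by parasite MIC. HeLa cells seeded at 2 × 10⁴/well in triplicate in DMEM with 10% FCS, 24 h at 37 °C in 5% CO2. Medium then replaced with compound dilutions (0.05% DMSO controls) for 24 h. Viability by MTT read at OD540; IC50 is the concentration killing 50% of cells. MIC from 48 h trypan blue parasite killing in TYM.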

[2] = Cytotoxicity against human HeLa cells after 24 hrs by MTT assay; type: toxicity, cell-based
Outline: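 HeLa cells seeded at 2 × 10⁴ per well in DMEM with 10% FCS, in triplicate, and held 24 h at 37 °C in 5% CO₂. Exposed to compound dilutions for 24 h; controls received 0.05% DMSO. MTT in PBS pH 7.4 added, formazan dissolved in DMSO, OD540 read. IC50 taken as the concentration killing 50% of cells.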

Trichomonas vaginalis [3] = assay: Antiparasitic activity against metronidazole resistant Trichomonas vaginalis ATCC 50143 after 48 hrs by trypan blue exclusion assay; type: functional; conditions: ATCC 50143, 48 h
Outline: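 T. vaginalis trophozoites ([…]), log phase, grown in TYM with 10% FCS, vitamin mix and penicillin/streptomycin at 37 °C. Test agents from DMSO stocks serially diluted in TYM; DMSO/TYM vehicle controls. Anaerobic incubation at 37 °C with microscopic viability checks from 3 to 48 h by trypan blue exclusion. MIC is the lowest concentration killing all cells by 48 h. Repeated three times.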

Trichomonas vaginalis [4] = assay: Antiparasitic activity against metronidazole sensitive Trichomonas vaginalis ATCC 33592 after 48 hrs by trypan blue exclusion assay; type: functional; conditions: ATCC 33592, 48 h
[5] = Selectivity index, ratio of IC50 for human HeLa cells to MIC for metronidazole sensitive Trichomonas vaginalis ATCC 33592; type: toxicity, cell-based; conditions: read-out: Selectivity Index; outline: as §1
Trichomonas vaginalis [6] = assay: Potency index, ratio of metronidazole MIC to compound MIC for metronidazole resistant Trichomonas vaginalis ATCC 50143; type: functional

SMILES	selectivity ratio [1]	IC50 at 24 h [2]	MIC (Trichomonas vaginalis [3])	MIC (Trichomonas vaginalis [4])	selectivity ratio [5]	Ratio (Trichomonas vaginalis [6])
Cc1nc([N+](=O)[O-])cn1CC(O)CSC(=S)N1CCN(C(=O)OC(C)(C)C)CC1 (racemic)	> 9	> 5 mM	562 µM (≈ 250 µg/mL)	28.1 µM (≈ 12.5 µg/mL)	> 178	–
Cc1ncc([N+](=O)[O-])n1CC(O)CSC(=S)N1CCCCCC1 (racemic)	6	0.411 mM	69.8 µM (≈ 25 µg/mL)	34.9 µM (≈ 12.5 µg/mL)	11	2.5 - 12.6
Cc1ncc([N+](=O)[O-])n1CC(O)CN1CCCCCC1 (racemic)	> 113	> 5 mM	44.3 µM (≈ 12.5 µg/mL)	22.2 µM (≈ 6.26 µg/mL)	> 227	<=12.7
Cc1ncc([N+](=O)[O-])n1CC(O)CN1CCCCC1C (racemic)	> 11	> 5 mM	443 µM (≈ 125 µg/mL)	55.4 µM (≈ 15.6 µg/mL)	> 90	–
CCN1CCN(CC(O)Cn2cc([N+](=O)[O-])nc2C)CC1 (racemic)	–	> 5 mM	–	337 µM (≈ 100 µg/mL)	> 14	–
Cc1ncc([N+](=O)[O-])n1CC(O)CSC(=S)N1CCCCC1 (racemic)	9	1.4 mM	145 µM (≈ 50.1 µg/mL)	72.7 µM (≈ 25 µg/mL)	19	2.5 - 12.6
Cc1nc([N+](=O)[O-])cn1CC(O)Cn1cncn1 (racemic)	> 5	> 5 mM	992 µM (≈ 250 µg/mL)	99.2 µM (≈ 25 µg/mL)	> 50	–
Cc1ncc([N+](=O)[O-])n1CC(O)CSC(=S)N1CCN(c2ccccn2)CC1 (racemic)	20	2.97 mM	148 µM (≈ 62.6 µg/mL)	29.6 µM (≈ 12.5 µg/mL)	100	<=12.7
Cc1ncc([N+](=O)[O-])n1CC(O)Cn1cnc([N+](=O)[O-])c1 (racemic)	> 47	> 5 mM	106 µM (≈ 31.3 µg/mL)	26.4 µM (≈ 7.81 µg/mL)	> 192	<=12.7
Cc1ncc([N+](=O)[O-])n1CC(O)CN1CCC(C)CC1 (racemic)	> 28	> 5 mM	177 µM (≈ 50.1 µg/mL)	44.3 µM (≈ 12.5 µg/mL)	> 113	<=12.7
Cc1nc([N+](=O)[O-])cn1CC(O)Cn1c([N+](=O)[O-])cnc1C (racemic)	43	4.35 mM	101 µM (≈ 31.3 µg/mL)	50.4 µM (≈ 15.6 µg/mL)	86	<=12.7
Cc1ncc([N+](=O)[O-])n1CC(O)Cn1nnc2ccccc21 (racemic)	103	4.24 mM	41.4 µM (≈ 12.5 µg/mL)	25.9 µM (≈ 7.82 µg/mL)	169	<=12.7
Cc1ncc([N+](=O)[O-])n1CC(O)CN1CCN(c2cccc(Cl)c2)CC1 (racemic)	4	1.44 mM	330 µM (≈ 125 µg/mL)	132 µM (≈ 50.1 µg/mL)	10	<=12.7
Cc1ncc([N+](=O)[O-])n1CC(O)CSC(=S)N1CCOCC1 (racemic)	31	4.52 mM	144 µM (≈ 50.1 µg/mL)	36.1 µM (≈ 12.5 µg/mL)	125	2.5 - 12.6
CCN1CCN(C(=S)SCC(O)Cn2c([N+](=O)[O-])cnc2C)CC1 (racemic)	> 60	> 5 mM	83.8 µM (≈ 31.3 µg/mL)	20.9 µM (≈ 7.82 µg/mL)	> 250	<=12.7
COc1ccccc1N1CCN(C(=S)SCC(O)Cn2cc([N+](=O)[O-])nc2C)CC1 (racemic)	> 4	> 5 mM	1110 µM (≈ 501 µg/mL)	222 µM (≈ 100 µg/mL)	> 22	–
CCN(C)C(=S)SCC(O)Cn1c([N+](=O)[O-])cnc1C (stereo unspecified)	10	4.15 mM	393 µM (≈ 125 µg/mL)	24.6 µM (≈ 7.82 µg/mL)	169	–
Cc1nc([N+](=O)[O-])cn1CC(O)CSC(=S)N1CCN(c2cccc(Cl)c2Cl)CC1 (racemic)	2	0.724 mM	510 µM (≈ 250 µg/mL)	25.5 µM (≈ 12.5 µg/mL)	30	–
Cc1ncc([N+](=O)[O-])n1CC(O)Cn1cncn1 (racemic)	50	4.97 mM	99.2 µM (≈ 25 µg/mL)	31 µM (≈ 7.82 µg/mL)	160	<=12.7
Cc1ncc([N+](=O)[O-])n1CC(O)Cn1nccn1 (racemic)	> 102	> 5 mM	49.6 µM (≈ 12.5 µg/mL)	31 µM (≈ 7.82 µg/mL)	> 161	<=12.7
Cc1ncc([N+](=O)[O-])n1CC(O)CN1CCCCC1 (racemic)	> 26	> 5 mM	187 µM (≈ 50.1 µg/mL)	23.3 µM (≈ 6.26 µg/mL)	> 217	<=12.7
Cc1nc([N+](=O)[O-])cn1CC(O)CSC(=S)N1CCN(c2cccc(Cl)c2)CC1 (racemic)	3	1.74 mM	549 µM (≈ 251 µg/mL)	54.9 µM (≈ 25.1 µg/mL)	31	–
Cc1ncc([N+](=O)[O-])n1CC(O)CSC(=S)N1CCN(c2ncccn2)CC1 (racemic)	69	2.04 mM	29.6 µM (≈ 12.5 µg/mL)	29.6 µM (≈ 12.5 µg/mL)	69	12.3
CCCCN1CCN(C(=S)SCC(O)Cn2cc([N+](=O)[O-])nc2C)CC1 (racemic)	–	4.33 mM	–	125 µM (≈ 50.1 µg/mL)	34	–
Cc1nc([N+](=O)[O-])cn1CC(O)CN1CCN(c2cccc(Cl)c2Cl)CC1 (racemic)	3	3.62 mM	1210 µM (≈ 500 µg/mL)	121 µM (≈ 50 µg/mL)	30	–
CCN1CCN(C(=S)SCC(O)Cn2cc([N+](=O)[O-])nc2C)CC1 (racemic)	> 3	> 5 mM	1340 µM (≈ 501 µg/mL)	134 µM (≈ 50.1 µg/mL)	> 37	–
Cc1nc([N+](=O)[O-])cn1CC(O)CN1CCN(c2ccccn2)CC1 (racemic)	> 3	> 5 mM	1450 µM (≈ 501 µg/mL)	144 µM (≈ 50.1 µg/mL)	> 34	–
CCOC(=O)N1CCN(C(=S)SCC(O)Cn2cc([N+](=O)[O-])nc2C)CC1 (racemic)	4	2.36 mM	600 µM (≈ 250 µg/mL)	120 µM (≈ 50.1 µg/mL)	19	–
Cc1nc([N+](=O)[O-])cn1CC(O)CSC(=S)N1CCCC(C)C1 (racemic)	2	2.7 mM	1400 µM (≈ 501 µg/mL)	34.9 µM (≈ 12.5 µg/mL)	105	–
